Laboratory results published in ChEMBL document CHEMBL5653631, “A Potent and Selective ULK1 Inhibitor Suppresses Autophagy and Sensitizes Cancer Cells to Nutrient Stress” (iScience, 2018).
Each block holds one compound with its values, some of them ahead of it.

How the values were obtained:
[1] = biological target: T1, Tyrosine-protein kinase ITK/TSK (Homo sapiens) (UniProt Q08881); assay: Inhibition of human recombinant ITK at 500 nM related to control ULK1
T1 sequence (whole entry): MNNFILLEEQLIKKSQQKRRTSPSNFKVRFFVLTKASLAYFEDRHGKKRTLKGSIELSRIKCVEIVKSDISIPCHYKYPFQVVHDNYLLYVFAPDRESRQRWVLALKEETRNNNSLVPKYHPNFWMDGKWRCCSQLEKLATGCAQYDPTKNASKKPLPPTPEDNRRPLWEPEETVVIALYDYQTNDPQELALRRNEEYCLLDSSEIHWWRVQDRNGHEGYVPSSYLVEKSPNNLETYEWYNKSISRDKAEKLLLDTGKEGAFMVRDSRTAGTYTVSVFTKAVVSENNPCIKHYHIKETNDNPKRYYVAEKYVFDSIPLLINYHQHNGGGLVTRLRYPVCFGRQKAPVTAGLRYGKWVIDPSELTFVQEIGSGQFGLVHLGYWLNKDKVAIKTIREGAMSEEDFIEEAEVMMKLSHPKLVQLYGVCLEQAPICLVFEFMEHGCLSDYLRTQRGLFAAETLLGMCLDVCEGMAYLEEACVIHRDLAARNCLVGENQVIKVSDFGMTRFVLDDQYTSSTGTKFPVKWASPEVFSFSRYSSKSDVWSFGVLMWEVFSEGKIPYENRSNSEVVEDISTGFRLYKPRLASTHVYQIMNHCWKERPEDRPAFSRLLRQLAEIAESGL

[2] = biological target: Serine/threonine-protein kinase PLK2 (Homo sapiens) (UniProt Q9NYY3); assay: Inhibition of human recombinant PLK2 at 500 nM related to control ULK1
Chain of Serine/threonine-protein kinase PLK2 (Homo sapiens) (Q9NYY3 whole entry, looked up): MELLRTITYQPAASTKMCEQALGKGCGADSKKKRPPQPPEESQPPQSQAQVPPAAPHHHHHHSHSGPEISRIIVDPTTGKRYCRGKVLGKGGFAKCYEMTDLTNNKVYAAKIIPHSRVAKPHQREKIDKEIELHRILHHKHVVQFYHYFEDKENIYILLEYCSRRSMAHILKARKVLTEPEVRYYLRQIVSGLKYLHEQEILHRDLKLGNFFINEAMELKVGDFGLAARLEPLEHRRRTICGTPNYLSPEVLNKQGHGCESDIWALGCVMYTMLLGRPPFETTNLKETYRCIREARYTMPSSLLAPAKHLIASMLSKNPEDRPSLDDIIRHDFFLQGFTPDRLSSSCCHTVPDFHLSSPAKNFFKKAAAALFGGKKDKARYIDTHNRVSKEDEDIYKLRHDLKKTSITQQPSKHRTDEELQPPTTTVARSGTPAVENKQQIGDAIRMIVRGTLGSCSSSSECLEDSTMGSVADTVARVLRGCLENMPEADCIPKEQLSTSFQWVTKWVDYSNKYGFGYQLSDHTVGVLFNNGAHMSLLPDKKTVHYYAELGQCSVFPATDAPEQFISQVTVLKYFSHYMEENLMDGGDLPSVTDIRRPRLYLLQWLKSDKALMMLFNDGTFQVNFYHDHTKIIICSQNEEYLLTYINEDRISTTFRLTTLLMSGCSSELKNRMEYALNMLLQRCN

[3] = biological target: Mitogen-activated protein kinase 14 (Homo sapiens) (UniProt Q16539); assay: Inhibition of human recombinant p38alpha at 15 nM in presence of ATP by radiometric assay relative to control
Chain of Mitogen-activated protein kinase 14 (Homo sapiens) (Q16539 whole entry): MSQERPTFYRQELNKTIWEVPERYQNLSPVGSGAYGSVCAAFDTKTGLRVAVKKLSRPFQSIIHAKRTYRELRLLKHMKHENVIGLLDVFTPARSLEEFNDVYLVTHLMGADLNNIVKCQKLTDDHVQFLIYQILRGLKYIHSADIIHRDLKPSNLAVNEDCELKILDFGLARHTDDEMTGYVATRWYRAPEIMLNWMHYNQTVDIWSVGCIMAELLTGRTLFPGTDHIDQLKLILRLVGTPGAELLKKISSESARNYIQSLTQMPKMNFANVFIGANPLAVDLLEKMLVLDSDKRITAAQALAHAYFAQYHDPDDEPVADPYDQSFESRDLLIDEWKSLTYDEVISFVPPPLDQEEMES

[4] = biological target: Tyrosine-protein kinase receptor UFO (Homo sapiens) (UniProt P30530); assay: Inhibition of human recombinant AXL at 15 nM related to control ULK1
Chain of Tyrosine-protein kinase receptor UFO (Homo sapiens) (P30530 whole entry): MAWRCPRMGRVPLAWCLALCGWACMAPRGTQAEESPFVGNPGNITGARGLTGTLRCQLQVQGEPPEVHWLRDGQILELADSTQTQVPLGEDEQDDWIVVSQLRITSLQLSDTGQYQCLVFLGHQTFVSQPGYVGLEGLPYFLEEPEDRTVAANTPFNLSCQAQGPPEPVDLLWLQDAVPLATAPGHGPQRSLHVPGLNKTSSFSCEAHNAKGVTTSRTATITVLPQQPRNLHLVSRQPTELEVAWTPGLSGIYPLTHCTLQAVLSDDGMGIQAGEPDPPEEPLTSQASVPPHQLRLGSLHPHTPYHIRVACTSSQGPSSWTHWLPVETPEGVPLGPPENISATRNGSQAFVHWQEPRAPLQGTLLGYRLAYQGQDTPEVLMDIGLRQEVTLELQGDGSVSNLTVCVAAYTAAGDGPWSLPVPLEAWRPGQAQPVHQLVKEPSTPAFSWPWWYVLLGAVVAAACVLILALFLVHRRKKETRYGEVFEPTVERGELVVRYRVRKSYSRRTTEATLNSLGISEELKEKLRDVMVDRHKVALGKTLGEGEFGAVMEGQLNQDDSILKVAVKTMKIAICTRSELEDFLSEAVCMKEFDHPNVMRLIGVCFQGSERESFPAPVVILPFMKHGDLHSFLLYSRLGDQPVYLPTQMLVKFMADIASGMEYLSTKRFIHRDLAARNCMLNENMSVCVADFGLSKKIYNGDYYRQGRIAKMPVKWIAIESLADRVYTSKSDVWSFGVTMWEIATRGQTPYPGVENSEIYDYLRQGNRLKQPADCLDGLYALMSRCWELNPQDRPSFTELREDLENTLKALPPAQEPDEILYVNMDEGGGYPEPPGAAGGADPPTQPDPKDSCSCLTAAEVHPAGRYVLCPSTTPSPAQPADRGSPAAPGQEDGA
Procedure, shortened: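 Panel of 327 recombinant human kinases, each assayed in vitro by radiometric activity assay in duplicate at a single inhibitor concentration per compound, chosen with reference to its ULK1 inhibition. Activity remaining was expressed as percent of vehicle control, and percent inhibition was calculated as 100 minus percent activity remaining.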

[5] = biological target: T2, Serine/threonine-protein kinase NLK (Homo sapiens) (UniProt Q9UBE8); assay: Inhibition of human recombinant NLK at 15 nM related to control ULK1
T2 sequence (whole entry): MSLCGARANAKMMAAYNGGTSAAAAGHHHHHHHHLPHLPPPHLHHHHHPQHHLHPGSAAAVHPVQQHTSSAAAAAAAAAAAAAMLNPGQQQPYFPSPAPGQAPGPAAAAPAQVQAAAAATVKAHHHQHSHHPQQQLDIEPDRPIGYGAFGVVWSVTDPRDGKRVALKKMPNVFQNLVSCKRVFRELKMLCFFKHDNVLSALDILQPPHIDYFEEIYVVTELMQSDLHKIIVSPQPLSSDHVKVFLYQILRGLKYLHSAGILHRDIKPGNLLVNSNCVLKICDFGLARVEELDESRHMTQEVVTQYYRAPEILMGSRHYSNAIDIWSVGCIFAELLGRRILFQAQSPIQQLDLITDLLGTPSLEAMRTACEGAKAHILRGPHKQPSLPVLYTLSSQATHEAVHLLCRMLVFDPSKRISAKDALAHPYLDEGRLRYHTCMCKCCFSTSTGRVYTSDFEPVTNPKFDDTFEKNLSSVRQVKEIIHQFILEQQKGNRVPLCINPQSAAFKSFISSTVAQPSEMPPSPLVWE

[6] = biological target: T3, Serine/threonine-protein kinase TBK1 (Homo sapiens) (UniProt Q9UHD2); assay: Inhibition of human recombinant TBK1 at 15 nM related to control ULK1
T3 sequence (whole entry): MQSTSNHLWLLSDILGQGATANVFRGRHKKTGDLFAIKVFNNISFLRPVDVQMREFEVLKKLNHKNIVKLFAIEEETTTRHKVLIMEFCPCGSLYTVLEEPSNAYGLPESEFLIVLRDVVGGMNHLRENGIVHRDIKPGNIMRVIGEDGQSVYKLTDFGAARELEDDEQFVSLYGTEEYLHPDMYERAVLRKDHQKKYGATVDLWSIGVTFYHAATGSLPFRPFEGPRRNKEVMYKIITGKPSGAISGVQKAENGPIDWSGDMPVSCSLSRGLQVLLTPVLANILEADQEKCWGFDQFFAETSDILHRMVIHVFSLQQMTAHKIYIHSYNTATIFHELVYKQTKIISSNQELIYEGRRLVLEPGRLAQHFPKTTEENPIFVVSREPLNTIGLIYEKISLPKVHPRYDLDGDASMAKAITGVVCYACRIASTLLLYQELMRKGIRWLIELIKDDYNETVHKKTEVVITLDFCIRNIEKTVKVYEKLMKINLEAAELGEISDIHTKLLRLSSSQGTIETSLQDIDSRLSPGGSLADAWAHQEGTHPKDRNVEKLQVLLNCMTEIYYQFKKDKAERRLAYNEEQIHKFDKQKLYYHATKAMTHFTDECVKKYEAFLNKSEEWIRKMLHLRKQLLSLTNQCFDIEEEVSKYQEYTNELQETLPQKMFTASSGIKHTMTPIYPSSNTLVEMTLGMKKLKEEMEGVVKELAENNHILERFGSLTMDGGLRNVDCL

[7] = biological target: Myosin light chain kinase 2, skeletal/cardiac muscle (Homo sapiens) (UniProt Q9H1R3); assay: Inhibition of human recombinant skMLCK at 40 nM in presence of ATP by radiometric assay relative to control
Chain of Myosin light chain kinase 2, skeletal/cardiac muscle (Homo sapiens) (Q9H1R3 whole entry): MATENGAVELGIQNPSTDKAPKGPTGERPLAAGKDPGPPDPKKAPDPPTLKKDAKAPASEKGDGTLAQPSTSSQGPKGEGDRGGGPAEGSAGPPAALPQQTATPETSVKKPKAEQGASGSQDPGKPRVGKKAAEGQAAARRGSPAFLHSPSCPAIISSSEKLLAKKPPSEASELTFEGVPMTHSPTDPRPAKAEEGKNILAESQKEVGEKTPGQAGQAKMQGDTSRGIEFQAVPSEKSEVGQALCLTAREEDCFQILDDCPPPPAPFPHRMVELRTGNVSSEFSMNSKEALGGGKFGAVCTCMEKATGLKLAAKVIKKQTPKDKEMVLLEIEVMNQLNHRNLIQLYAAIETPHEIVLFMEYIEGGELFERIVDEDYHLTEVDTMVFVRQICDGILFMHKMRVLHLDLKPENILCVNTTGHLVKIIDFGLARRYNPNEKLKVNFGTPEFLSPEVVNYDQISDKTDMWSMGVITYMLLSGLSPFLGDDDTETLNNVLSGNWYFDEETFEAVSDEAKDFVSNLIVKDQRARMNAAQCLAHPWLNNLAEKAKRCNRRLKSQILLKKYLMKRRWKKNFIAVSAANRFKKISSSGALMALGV

[8] = biological target: Cyclin-dependent kinase-like 3 (Homo sapiens) (UniProt Q8IVW4); assay: Inhibition of human recombinant CDKL3 at 40 nM related to control ULK1
Chain of Cyclin-dependent kinase-like 3 (Homo sapiens) (Q8IVW4 whole entry, looked up): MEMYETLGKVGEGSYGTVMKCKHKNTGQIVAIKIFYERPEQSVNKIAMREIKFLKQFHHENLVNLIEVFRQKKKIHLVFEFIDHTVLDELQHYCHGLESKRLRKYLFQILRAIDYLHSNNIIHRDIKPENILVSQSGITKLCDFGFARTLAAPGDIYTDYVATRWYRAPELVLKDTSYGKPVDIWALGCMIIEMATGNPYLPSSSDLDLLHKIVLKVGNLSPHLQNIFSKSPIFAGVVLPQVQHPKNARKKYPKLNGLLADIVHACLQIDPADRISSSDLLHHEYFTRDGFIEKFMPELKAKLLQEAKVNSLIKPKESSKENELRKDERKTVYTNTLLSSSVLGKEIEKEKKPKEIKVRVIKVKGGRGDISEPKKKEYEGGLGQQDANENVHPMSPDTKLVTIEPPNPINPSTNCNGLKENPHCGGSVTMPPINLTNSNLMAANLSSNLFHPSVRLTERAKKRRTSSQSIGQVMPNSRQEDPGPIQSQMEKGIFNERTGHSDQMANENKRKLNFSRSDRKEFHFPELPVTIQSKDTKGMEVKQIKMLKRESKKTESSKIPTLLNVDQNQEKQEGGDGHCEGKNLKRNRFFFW

[9] = biological target: Casein kinase II subunit alpha' (Homo sapiens) (UniProt P19784); assay: Inhibition of human recombinant CK2a2 at 40 nM related to control ULK1
Chain of Casein kinase II subunit alpha' (Homo sapiens) (P19784 whole entry, looked up): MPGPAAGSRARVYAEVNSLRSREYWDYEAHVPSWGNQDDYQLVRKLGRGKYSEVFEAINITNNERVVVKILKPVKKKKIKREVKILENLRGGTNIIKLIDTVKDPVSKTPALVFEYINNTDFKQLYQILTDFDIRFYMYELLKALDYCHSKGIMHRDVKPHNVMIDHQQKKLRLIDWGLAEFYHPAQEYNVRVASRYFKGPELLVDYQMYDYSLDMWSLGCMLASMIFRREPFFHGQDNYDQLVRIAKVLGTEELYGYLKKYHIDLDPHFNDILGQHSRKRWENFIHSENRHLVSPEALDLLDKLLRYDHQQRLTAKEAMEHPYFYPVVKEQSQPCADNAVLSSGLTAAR

fold change (FC) [1]: 0.01
fold change (FC) [2]: 0.05
SMILES: CNC(=O)c1ccccc1Oc1nc(Nc2cc(OC)c(OC)c(OC)c2)ncc1Br

inhibition [3]: 5%
fold change (FC) [4]: 0.13
fold change (FC) [5]: 0.1
fold change (FC) [6]: 0.9
SMILES: CC(C)[C@H](NC(=O)c1cc(-c2cnn3cc(-c4ccc(OCCN5CCCCC5)cc4)cnc23)cs1)C(F)(F)F

inhibition [7]: 0%
fold change (FC) [8]: 0.53
fold change (FC) [9]: 0.11
SMILES: O=C(N[C@@H](C1CC1)C(F)(F)F)c1cc(-c2cnn3cc(-c4ccc(F)cc4)cnc23)cs1
